Calls of active or inactive are those of the source. The calls are words filed in the database; no cut-off is given here.
Key:
[1] = molecular target: T1, Histone-arginine methyltransferase CARM1 (Homo sapiens) (UniProt Q86X55); experiment: Binding affinity to full length recombinant PRMT4 (unknown origin) assessed as in vitro residence time by surface plasmon resonance analysis
T1 sequence (whole entry): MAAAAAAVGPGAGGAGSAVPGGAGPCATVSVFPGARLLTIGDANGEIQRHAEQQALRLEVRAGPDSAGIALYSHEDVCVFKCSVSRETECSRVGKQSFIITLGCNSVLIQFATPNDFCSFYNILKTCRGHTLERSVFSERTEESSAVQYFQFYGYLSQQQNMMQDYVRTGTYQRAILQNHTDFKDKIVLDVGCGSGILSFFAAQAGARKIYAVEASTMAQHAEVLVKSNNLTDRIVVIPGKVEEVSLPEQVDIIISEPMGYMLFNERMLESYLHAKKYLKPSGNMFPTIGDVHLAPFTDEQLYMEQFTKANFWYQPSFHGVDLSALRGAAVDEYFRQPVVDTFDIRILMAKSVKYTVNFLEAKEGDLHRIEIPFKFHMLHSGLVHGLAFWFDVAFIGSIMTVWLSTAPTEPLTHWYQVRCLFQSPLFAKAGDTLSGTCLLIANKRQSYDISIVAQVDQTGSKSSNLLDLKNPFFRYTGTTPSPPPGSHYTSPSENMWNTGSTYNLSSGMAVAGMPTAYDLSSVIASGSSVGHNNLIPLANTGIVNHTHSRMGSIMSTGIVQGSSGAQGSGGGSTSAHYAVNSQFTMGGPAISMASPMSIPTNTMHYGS
Summary of the method: (§1)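 Full-length recombinant PRMT4 was amine-coupled to a CM5 chip at 50 μg/mL in 10 mM acetate pH 4.5, to 4.6 kRU, with an empty reference cell. The running buffer was PBS pH 7.4 with 0.05% Tween-20 and 2% DMSO. Compounds ran as 12 serial dilutions from 640 to 10 nM at 25 °C and 30 μL/min, with 90 s association and 90 s dissociation. Data were solvent-corrected and double-referenced, and KD was taken as koff/kon.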

[2] = molecular target: T1, Histone-arginine methyltransferase CARM1 (Homo sapiens); experiment: Binding affinity to full length recombinant PRMT4 (unknown origin) assessed as binding constant (Kon) by surface plasmon resonance analysis; summary of the method: as §1
[3] = molecular target: T1, Histone-arginine methyltransferase CARM1 (Homo sapiens); experiment: Binding affinity to full length recombinant PRMT4 (unknown origin) assessed as binding constant (Koff) by surface plasmon resonance analysis; summary of the method: as §1
HEK-293T = experiment: Cytotoxicity against human HEK293T cells assessed as cell viability at 10 to 100 uM incubated for 24 to 72 hrs by MTT assay; assay type: toxicity, cell-based; conditions: dose lower 10 µM, time lower 24 hrs, dose upper 100 µM, time upper 72 hrs
Summary of the method: (§2)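 HEK293T cells grown in DMEM with 10% FBS, penicillin/streptomycin and 2 mM glutamine at 37 °C, 5% CO2; seeded at 5 × 10^4 cells/mL, exposed 24 or 72 h to 10, 50 or 100 μM in 0.2% DMSO; MTT formazan dissolved in DMSO, read at 550 nm minus 620 nm; quadruplicate; percent of 0.2% DMSO control.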

[4] = Apparent permeability of the compound in phosphate buffer at pH 7.4 measured after 24 hrs by PAMPA assay; assay type: ADME; conditions: pH 7.4, 24 h
[5] = Cytotoxicity against human HEK293T cells assessed as cell viability at 10 to 100 uM measured after 72 hrs by MTT assay; assay type: toxicity, cell-based, HEK-293T; conditions: dose 10-100 µM, read-out: Activity; summary of the method: as §2
MCF7 [6] = experiment: Antiproliferative activity against human MCF7 cells assessed as reduction in cell viability at 50 uM incubated up to 8 days by cell titer-glo assay; assay type: functional, cell-based; conditions: time <= 8.0 day
Summary of the method: (§3)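 MCF7 seeded at 1000 cells/well in 96-well plates; proliferation read at days 0, 2, 4, 6 and 8 with medium changed at day 4; viability measured by CellTiter-Glo luminescence.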

[7] = Toxicity in human HEK293T cells assessed as cell death at >10 uM measured after 24 hrs; conditions: hek-293t
MCF7 [8] = experiment: Antiproliferative activity against human MCF7 cells assessed as reduction in cell viability at 10 uM incubated up to 8 days by cell titer-glo assay; assay type: functional, cell-based; conditions: time <= 8.0 day; summary of the method: as §3
[9] = molecular target: T2, Histone-arginine methyltransferase CARM1 (Homo sapiens, UniProt Q86X55); experiment: Inhibition of PRMT4 (unknown origin)
T2 sequence (Q86X55 whole entry): T1 sequence (whole entry)

Homo sapiens = species: Homo sapiens; experiment: Selectivity index, ratio of IC50 for inhibition of human full length recombinant GST-tagged PRMT6 (2 to 375 residues) using GST-GAR as substrate to IC50 for inhibition of human full length recombinant GST-tagged PRMT4 (2 to 608 residues) using histone H3 as substrate
Summary of the method: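 Radioisotope filter-binding assay: PRMT6 used 5 μM GST-GAR and PRMT4 used 5 μM histone H3, in pH 8.5 Tris buffer with 1% DMSO. Compound was preincubated 20 min at room temperature, then 1 μM 3H-SAM was added for 60 min at 30 °C, with scintillation read-out. […] Index = IC50(PRMT6)/IC50(PRMT4), rounded to integer.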

K [2]	permeability [4]	Compound	Activity (HEK-293T)	viability at 72 h, up to 100 µM [5] [%]	also measured
2.7 10^6/Ms	Impermeable	COC(=O)c1cc(O)c2cc(NC(=O)NCCCCNC(=N)NCC[C@H]3O[C@@H](n4cnc5c(N)ncnc54)[C@H](O)[C@@H]3O)ccc2c1	Non-Toxic	80	–
–	Impermeable	COC(=O)c1cc(O)c2cc(NC(=O)NCCCCNC(=N)NC/C=C/[C@H]3O[C@@H](n4cnc5c(N)ncnc54)[C@H](O)[C@@H]3O)ccc2c1	Non-Toxic	80	Activity (MCF7 [6]): Active
–	–	CNCCN1CCC(c2cc(CN(C)C(=O)c3cccc(Oc4ccccc4)c3)ccn2)CC1	–	–	Activity [7]: Toxic; Activity (MCF7 [8]): Active
–	–	COc1ccc(CCNC(=O)[C@@H](N)CC[C@H](CNCc2ccccc2)C[C@H]2O[C@@H](n3cnc4c(N)ncnc43)[C@H](O)[C@@H]2O)cc1	–	–	IC50 [9]: 1900 nM
2.58 10^4/Ms	–	COC(=O)c1cc(O)c2cc(NC(=O)NCCCCCCCNC(=N)NC[C@H]3O[C@@H](n4cnc5c(N)ncnc54)[C@H](O)[C@@H]3O)ccc2c1	–	–	–
3.49 10^4/Ms	–	COC(=O)c1cc(O)c2cc(NC(=O)NCCCCCNC(=N)NC[C@H]3O[C@@H](n4cnc5c(N)ncnc54)[C@H](O)[C@@H]3O)ccc2c1	–	–	Selectivity Index (Homo sapiens): > 238
0.25 10^6/Ms	Impermeable	COC(=O)c1cc(O)c2cc(NC(=O)NCCCCNC(=N)NCCC[C@H]3O[C@@H](n4cnc5c(N)ncnc54)[C@H](O)[C@@H]3O)ccc2c1	Non-Toxic	80	–

Compound	K [2]	permeability [4]	Activity (HEK-293T)	viability at 72 h, up to 100 µM [5] [%]	also measured
C[S+](CCC(N)C(=O)O)C[C@H]1O[C@@H](n2cnc3c(N)ncnc32)[C@H](O)[C@@H]1O (single isomer, unassigned)	2.9 10^5/Ms	–	–	–	TIME [1]: 0.0926 h; K [3]: 0.003 s⁻¹

From ChEMBL document CHEMBL5137016, “Turning Nonselective Inhibitors of Type I Protein Arginine Methyltransferases into Potent and Selective Inhibitors of Protein Arginine Methyltransferase 4 through a Deconstruction-Reconstruction and Fragment-Growing Approach” (J Med Chem, 2022)
